Data as given in PMC3355950 (The Journal of Neuroscience, 2012).
Converted amounts (≈) assume the structure as drawn.

Legend:
[1] = target: GluN1/2A-ΔATD (Rattus norvegicus, UniProt P35439+Q00959); assay: Two-electrode voltage-clamp recordings, Xenopus oocytes; format: cell-based; conditions: 100 μM glutamate plus 30 μM glycine; vs GluN1/GluN2A
[2] = target: T1, GluN1/GluN2A (Rattus norvegicus, UniProt P35439+Q00959); assay: Whole-cell voltage-clamp recordings, HEK293 cells, rapid solution exchange; format: cell-based; conditions: for % fast / τfast / τslow: brief application (10 ms) of 1000 μM glycine
Procedure, shortened: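 HEK293 cells were plated on poly-D-lysine coverslips about 48 h ahead and calcium-phosphate cotransfected with GluN1, GluN2A and GFP (1:1:1). 200 μM D,L-APV and 200 μM 7-chlorokynurenic acid were added after transfection. Whole-cell recording was done about 24 h later at −60 mV and 23°C on lifted cells with piezo-driven theta-glass exchange.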

[3] = Maximum solubility in extracellular oocyte recording solution; format: physicochemical; conditions: aqueous buffer
[4] = target: T1, GluN1/GluN2A; assay: Two-electrode voltage-clamp recordings, Xenopus oocytes; format: cell-based; conditions: for Schild slope / pA2 (Schild plot): 100 μM glutamate
[5] = target: GluN1-1b/GluN2A receptors (Rattus norvegicus, UniProt P35439+Q00959); assay: Two-electrode voltage-clamp recordings, Xenopus oocytes; format: cell-based; conditions: 3 μM TCN-201, 30 μM glycine; contains exon 5
Procedure, shortened: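 Xenopus laevis oocytes (female) were injected with in vitro transcribed cRNA and recorded by two-electrode voltage clamp 3–4 d after injection at 23°C, holding at −40 mV. Voltage and current electrodes held 0.3 and 3.0 M KCl.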

[6] = target: GluN1/GluN2A V783L (Rattus norvegicus, UniProt P35439+Q00959, V783L); assay: Two-electrode voltage-clamp recordings, Xenopus oocytes; format: cell-based
[7] = target: GluN1/GluN2A Q781A (Rattus norvegicus, UniProt P35439+Q00959, Q781A); assay: as above; format: cell-based; conditions: 100 μM glutamate + 3 μM glycine
[8] = target: GluN1/GluN2A P527A (Rattus norvegicus, UniProt P35439+Q00959, P527A); assay: as above; format: cell-based; conditions: 100 μM glutamate + 3 μM glycine
[9] = target: GluN1/GluN2A V783A (Rattus norvegicus, UniProt P35439+Q00959, V783A); assay: as above; format: cell-based; conditions: 100 μM glutamate + 3 μM glycine
[10] = target: GluN1/GluN2A V783T (Rattus norvegicus, UniProt P35439+Q00959, V783T); assay: as above; format: cell-based; conditions: 100 μM glutamate + 3 μM glycine
[11] = target: GluN1/GluN2D (Rattus norvegicus, UniProt P35439+Q62645); assay: Two-electrode voltage-clamp recordings, Xenopus oocytes; format: cell-based; conditions: 100 μM glutamate + 3 μM glycine; N.E. = no effect at 10 μM TCN-201
Procedure, shortened: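 cRNA from linearized constructs injected into female Xenopus laevis oocytes. Two-electrode voltage clamp done 3–4 d later at 23°C, holding at −40 mV, in 90 NaCl, 1 KCl, 10 HEPES, 0.5 BaCl₂, 0.01 EDTA (mM), pH 7.4. […] Max inhibition is (control − residual at saturating compound)/control.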

[12] = target: GluN1/GluN2A V783F (Rattus norvegicus, UniProt P35439+Q00959, V783F); assay: Two-electrode voltage-clamp recordings, Xenopus oocytes; format: cell-based; conditions: 100 μM glutamate + 3 μM glycine
[13] = target: GluN1/2A-(2D D2) (Rattus norvegicus, UniProt P35439+Q00959, D675E/D715E/F680L/F708Y/G712R/G740R/H674Q/I755V/K668R/K738M/N696S/Q661T/Q703S/R681K/R692K/R711P/R741K/S677Y/S719Q/T663S/T706V/T722A/V718T/Y676Q/Y700D/Y754K); assay: as above; format: cell-based; conditions: 100 μM glutamate plus 30 μM glycine
[14] = target: GluN1/GluN2A L777A (Rattus norvegicus, UniProt P35439+Q00959, L777A); assay: as above; format: cell-based; conditions: 100 μM glutamate + 3 μM glycine
[15] = target: GluN1/2A-(2D D1) (Rattus norvegicus, UniProt P35439+Q00959, A414R/D421P/DELINS438-452SQLNRTHSPPPDAPRPE/E427G/E790M/G786D/I408V/I422A/K454R/K466R/K472G/L425I/M788I/N404Q/N432D/N490D/N491G/P770R/Q766H/Q774P/R469H/S407T/S468A/S538A/T426S/T433S/T474S/T793R/T797S/V409A/V430I/V471I/V489I/V501F/V506D/V509I/V521I/V783L); assay: as above; format: cell-based; conditions: 100 μM glutamate plus 30 μM glycine
[16] = target: GluN1/GluN2A G786D (Rattus norvegicus, UniProt P35439+Q00959, G786D); assay: as above; format: cell-based; conditions: 100 μM glutamate + 3 μM glycine
[17] = 50 μM glutamate, antagonist 0.1 μM
[18] = 50 μM glutamate, antagonist 0.3 μM
[19] = 50 μM glutamate, antagonist 1 μM
[20] = 100 μM glutamate + 1 μM glycine
[21] = 100 μM glutamate + 30 μM glycine

Chain of GluN1/GluN2D (Q62645 28-1323, other chains not shown): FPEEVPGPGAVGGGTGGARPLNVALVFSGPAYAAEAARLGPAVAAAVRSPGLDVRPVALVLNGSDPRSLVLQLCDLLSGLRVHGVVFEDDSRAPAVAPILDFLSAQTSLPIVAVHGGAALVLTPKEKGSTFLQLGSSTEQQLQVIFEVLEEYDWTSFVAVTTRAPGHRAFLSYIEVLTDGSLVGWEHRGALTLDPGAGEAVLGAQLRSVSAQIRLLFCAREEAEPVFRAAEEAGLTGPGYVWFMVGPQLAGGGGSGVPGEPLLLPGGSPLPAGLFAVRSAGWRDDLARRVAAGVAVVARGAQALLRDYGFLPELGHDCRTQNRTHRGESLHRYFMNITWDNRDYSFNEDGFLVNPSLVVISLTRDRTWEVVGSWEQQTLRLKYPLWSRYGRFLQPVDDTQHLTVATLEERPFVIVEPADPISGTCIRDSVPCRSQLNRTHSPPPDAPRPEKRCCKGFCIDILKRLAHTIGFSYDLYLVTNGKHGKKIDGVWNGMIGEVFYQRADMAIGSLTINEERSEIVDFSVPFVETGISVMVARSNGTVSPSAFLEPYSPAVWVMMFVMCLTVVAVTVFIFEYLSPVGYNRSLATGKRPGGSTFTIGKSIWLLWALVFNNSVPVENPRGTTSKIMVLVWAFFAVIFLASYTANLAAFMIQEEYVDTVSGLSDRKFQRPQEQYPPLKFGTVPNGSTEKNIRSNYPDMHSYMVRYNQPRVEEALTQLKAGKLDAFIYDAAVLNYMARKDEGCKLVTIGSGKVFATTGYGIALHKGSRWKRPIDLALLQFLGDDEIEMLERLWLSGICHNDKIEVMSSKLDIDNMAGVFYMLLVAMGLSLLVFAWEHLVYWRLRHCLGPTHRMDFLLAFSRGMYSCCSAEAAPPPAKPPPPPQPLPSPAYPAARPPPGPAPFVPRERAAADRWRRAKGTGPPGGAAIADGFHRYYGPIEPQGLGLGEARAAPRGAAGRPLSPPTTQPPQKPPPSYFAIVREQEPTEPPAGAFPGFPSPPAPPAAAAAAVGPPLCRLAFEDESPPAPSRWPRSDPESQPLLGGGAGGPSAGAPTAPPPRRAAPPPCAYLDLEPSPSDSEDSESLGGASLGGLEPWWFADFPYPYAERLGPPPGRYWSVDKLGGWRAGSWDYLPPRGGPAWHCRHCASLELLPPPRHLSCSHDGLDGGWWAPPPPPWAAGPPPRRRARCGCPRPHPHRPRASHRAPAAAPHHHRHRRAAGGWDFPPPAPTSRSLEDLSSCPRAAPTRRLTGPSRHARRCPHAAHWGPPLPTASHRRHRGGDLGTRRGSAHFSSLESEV

Inhibition by 3 μM TCN-201 [1]: did not reduce inhibition
τinhibition ([2]; 3 μM TCN-201 in the presence of both glutamate (50 μM) and glycine (10 μM)): 3.4 ± 0.2 s
τinhibition (time constant for TCN-201 binding) ([2]; 3 μM TCN-201 pre-incubated in the absence of any agonists): 3.5 ± 0.3 s
τinhibition ([2]; 3 μM TCN-201 pre-incubated with glutamate alone (50 μM)): 1.1 ± 0.1 s
TCN-201 binding / τinhibition ([2]; 3 μM TCN-201 pre-incubated with glycine alone (10 μM)): Minimal binding
τweighted for glycine deactivation ([2]; brief (10 ms) 1 mM glycine, 50 μM glutamate, 1 μM TCN-201): 27 ± 2 ms
% fast [2, 17]: 74 ± 2%
τfast [2, 17]: 20 ± 1 ms
τslow [2, 17]: 131 ± 7 ms
% fast [2, 18]: 82 ± 1%
τfast [2, 18]: 18 ± 1 ms
τslow [2, 18]: 123 ± 11 ms
% fast [2, 19]: 89 ± 2%
τfast [2, 19]: 16 ± 2 ms
τslow [2, 19]: 116 ± 19 ms
τweighted for glycine deactivation vs absence of TCN-201 ([2]; long (5 seconds) 1 mM glycine, 50 μM glutamate): no significant difference
deactivation time constant, mono-exponential fit (τslow) ([2]; long application (5 seconds) of 1000 μM glycine, 50 μM glutamate, antagonist 0.3 μM): 124 ± 12 ms
solubility [3]: 18 µM (≈ 8.31 µg/mL)
TCN-201 activity Max. % inhibition [4, 20]: 100 ± 1%
TCN-201 activity nH [4, 20]: 1.2
TCN-201 activity nH ([4]; 100 μM glutamate + 3 μM glycine): 1.5
TCN-201 activity Max. % inhibition [4, 21]: 73 ± 2%
TCN-201 activity nH [4, 21]: 2.2
Schild slope ([4]; agonist D-cycloserine): 0.90
pA2 (Schild plot) ([4]; agonist D-cycloserine): 7.39
Schild slope ([4]; agonist D-serine): 0.79
pA2 (Schild plot) ([4]; agonist D-serine): 7.39
Schild slope ([4]; agonist glycine): 0.87
allosteric constant α ([4]; global nonlinear regression of glycine concentration-response data): 0.0025
Maximal increase in glycine EC50 (1/α) ([4]; implied by α = 0.0025): 400 fold
Response, % of control [5]: 49 ± 2 % of control
Kb [6]: 2140 nM
TCN-201 activity Max. % inhibition [7]: 94 ± 2%
TCN-201 activity nH [7]: 1.9
TCN-201 activity Max. % inhibition [8]: 91 ± 3%
TCN-201 activity nH [8]: 1.4
TCN-201 activity Max. % inhibition [9]: 91 ± 2%
TCN-201 activity nH [9]: 1.1
TCN-201 activity Max. % inhibition [10]: 91 ± 1%
TCN-201 activity nH [10]: 1.5
TCN-201 activity IC50 [11]: did not inhibit and N.E.
TCN-201 activity Max. % inhibition [12]: 80 ± 2%
TCN-201 activity nH [12]: 1.8
Inhibition by 3 μM TCN-201 [13]: some TCN-201 activity was retained
TCN-201 activity Max. % inhibition [14]: 98 ± 1%
TCN-201 activity nH [14]: 1.2
Inhibition by 3 μM TCN-201 [15]: eliminated TCN-201 inhibition
TCN-201 activity Max. % inhibition [16]: 82 ± 3%
TCN-201 activity nH [16]: 1.7
Structure (SMILES): O=C(NNC(=O)c1ccc(CNS(=O)(=O)c2ccc(F)c(Cl)c2)cc1)c1ccccc1 [TCN-201, 3-chloro-4-fluoro-N-[(4-[(2-(phenylcarbonyl)hydrazino)carbonyl]phenyl)methyl]-benzenesulfonamide]
